Results taken from PMC6519384 (Andrology, 2018).

Experiments:
blood esterases = experiment: Ex vivo addition of DMAU to blood in different blood collection tubes; format: in vitro ADME, human; settings: for Reduction of conversion of DMAU to DMA in NaF tubes: NaF 15 mg/mL blood; for Reduction of conversion of DMAU to DMA in NaF tubes / DMA level: 60 min at RT; for DMA level: plain tube
How it was run: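 Freshly drawn venous whole blood from healthy men is split into 2 mL aliquots in plain or esterase-inhibitor tubes, in duplicate. DMAU in methanol is added to 125–1000 ng/mL and held 30 or 60 min at 4 °C or 60 min at 23 °C before centrifugation. DMA is extracted twice with MTBE/hexane (50:50) and run by LC‑MS/MS. Duplicates are averaged and results given as % difference vs plain tube under the same conditions.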

[1] = DMAU added to serum with increasing NaF, DMA measured; format: in vitro ADME, human; settings: Table S1, Experiment 3
[2] = Single oral dose of 200 mg DMAU in healthy men; format: in vivo, human; settings: oral 200 mg DMAU
How it was run: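 Fifteen healthy men took 200 mg DMAU orally after a meal, in castor oil/benzyl benzoate or as capsule powder. Ten blood draws over 24 h went into plain tubes (kept at RT) and NaF‑containing tubes (4 °C), each held 30 min before centrifugation. DMA and DMAU were measured by LC‑MS/MS. The plain minus NaF‑EDTA DMA difference was regressed on average DMAU, split at 10 ng/mL.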

[3] = DMAU 300 ng/mL, K2EDTA (1.8 mg/mL) tube, 30 min 4 °C
[4] = DMAU 300 ng/mL, K2EDTA (1.8 mg/mL) tube, 60 min 4 °C
[5] = DMAU 300 ng/mL, K2EDTA (1.8 mg/mL) tube, 60 min RT
[6] = DMAU 300 ng/mL, NaF (1.5 mg/mL) + Na2EDTA (3 mg/mL) tube, 30 min 4 °C
[7] = DMAU 300 ng/mL, NaF (1.5 mg/mL) + Na2EDTA (3 mg/mL) tube, 60 min 4 °C
[8] = DMAU 300 ng/mL, NaF (5 mg/mL) + K2Oxalate (4 mg/mL) tube, 60 min 4 °C
[9] = DMAU 300 ng/mL, NaF (5 mg/mL) + K2Oxalate (4 mg/mL) tube, 60 min RT
[10] = DMAU 300 ng/mL, P800 tube, 30 min 4 °C
[11] = DMAU 300 ng/mL, P800 tube, 60 min 4 °C
[12] = DMAU 300 ng/mL, P800 tube, 60 min RT
[13] = DMAU 600 ng/mL, K2EDTA (1.8 mg/mL) tube, 30 min 4 °C
[14] = DMAU 600 ng/mL, K2EDTA (1.8 mg/mL) tube, 60 min 4 °C
[15] = DMAU 600 ng/mL, K2EDTA (1.8 mg/mL) tube, 60 min RT
[16] = DMAU 600 ng/mL, NaF (1.5 mg/mL) + Na2EDTA (3 mg/mL) tube, 30 min 4 °C
[17] = DMAU 600 ng/mL, NaF (1.5 mg/mL) + Na2EDTA (3 mg/mL) tube, 60 min 4 °C
[18] = DMAU 600 ng/mL, NaF (1.5 mg/mL) + Na2EDTA (3 mg/mL) tube, 60 min RT
[19] = DMAU 600 ng/mL, NaF (5 mg/mL) + K2Oxalate (4 mg/mL) tube, 30 min 4 °C
[20] = DMAU 600 ng/mL, NaF (5 mg/mL) + K2Oxalate (4 mg/mL) tube, 60 min 4 °C
[21] = DMAU 600 ng/mL, NaF (5 mg/mL) + K2Oxalate (4 mg/mL) tube, 60 min RT
[22] = DMAU 600 ng/mL, P800 tube, 30 min 4 °C
[23] = DMAU 600 ng/mL, P800 tube, 60 min 4 °C
[24] = DMAU 600 ng/mL, P800 tube, 60 min RT

In the case of CCCCCCCCCCC(=O)O[C@H]1CC[C@H]2[C@H]3[C@H]([C@@H](C)C[C@]12C)[C@H]1CCC(=O)C=C1C[C@H]3C [DMAU, dimethandrolone undecanoate], the “Reduction of conversion of DMAU to DMA in NaF tubes” value (shortened to “Reduction of conversion of DMAU”) (blood esterases; DMAU 125 ng/mL) is reported as 72%, the DMA level (blood esterases; DMAU 125 ng/mL) is reported as 1.57 ng/mL and the “Reduction of conversion of DMAU” value (blood esterases; DMAU 250 ng/mL) is reported as 61.3%. For the same molecule, the DMA level (blood esterases; DMAU 250 ng/mL) was 2.79 ng/mL, the “% difference vs. Plain” value (blood esterases; [3]) was −56.1% and the DMA (blood esterases; [3]) was 1.4 ng/mL. For the same molecule, the “% difference vs. Plain” value (blood esterases; [4]) was −76.5%, the DMA (blood esterases; [4]) was 1.4 ng/mL and the “% difference vs. Plain” value (blood esterases; [5]) was “+15.2%”. For the same molecule, the DMA (blood esterases; [5]) was 9.7 ng/mL, the “% difference vs. Plain” value (blood esterases; [6]) was −80.6% and the DMA (blood esterases; [6]) was 0.6 ng/mL. For the same molecule, the “% difference vs. Plain” value (blood esterases; [7]) was −77.3%, the DMA (blood esterases; [7]) was 1.3 ng/mL and the DMA (blood esterases; DMAU 300 ng/mL, NaF (5 mg/mL) + K2Oxalate (4 mg/mL) tube, 30 min 4 °C) was “LLOQ”. For the same molecule, the “% difference vs. Plain” value (blood esterases; [8]) was −82.2%, the DMA (blood esterases; [8]) was 1 ng/mL and the “% difference vs. Plain” value (blood esterases; [9]) was −31.9%. For the same molecule, the DMA (blood esterases; [9]) was 5.7 ng/mL, the “% difference vs. Plain” value (blood esterases; [10]) was −78.1% and the DMA (blood esterases; [10]) was 0.7 ng/mL. The “% difference vs. Plain” value (blood esterases; [11]) was −84.2%, the DMA (blood esterases; [11]) was 0.9 ng/mL and the “% difference vs. Plain” value (blood esterases; [12]) was −20.6%. For the same molecule, the DMA (blood esterases; [12]) was 6.7 ng/mL, the DMA (blood esterases; DMAU 300 ng/mL, Plain tube, 30 min 4 °C) was 3.3 ng/mL and the DMA (blood esterases; DMAU 300 ng/mL, Plain tube, 60 min 4 °C) was 5.9 ng/mL. The DMA (blood esterases; DMAU 300 ng/mL, Plain tube, 60 min RT) was 8.4 ng/mL, the “Reduction of conversion of DMAU” value (blood esterases; DMAU 500 ng/mL) was 54.3% and the DMA level (blood esterases; DMAU 500 ng/mL) was 5.54 ng/mL. For the same molecule, the “% difference vs. Plain” value (blood esterases; [13]) was −17.1%, the DMA (blood esterases; [13]) was 1.2 ng/mL and the “% difference vs. Plain” value (blood esterases; [14]) was −46.4%. For the same molecule, the DMA (blood esterases; [14]) was 2.3 ng/mL, the “% difference vs. Plain” value (blood esterases; [15]) was “+13.4%” and the DMA (blood esterases; [15]) was 16.5 ng/mL. For the same molecule, the “% difference vs. Plain” value (blood esterases; [16]) was −30.0%, the DMA (blood esterases; [16]) was 1 ng/mL and the “% difference vs. Plain” value (blood esterases; [17]) was −43.5%. The DMA (blood esterases; [17]) was 2.4 ng/mL, the “% difference vs. Plain” value (blood esterases; [18]) was −29.4% and the DMA (blood esterases; [18]) was 10.2 ng/mL. For the same molecule, the “% difference vs. Plain” value (blood esterases; [19]) was −38.7%, the DMA (blood esterases; [19]) was 0.9 ng/mL and the “% difference vs. Plain” value (blood esterases; [20]) was −72.7%. For the same molecule, the DMA (blood esterases; [20]) was 1.2 ng/mL, the “% difference vs. Plain” value (blood esterases; [21]) was −34.1% and the DMA (blood esterases; [21]) was 9.6 ng/mL. The “% difference vs. Plain” value (blood esterases; [22]) was −42.5%, the DMA (blood esterases; [22]) was 0.9 ng/mL and the “% difference vs. Plain” value (blood esterases; [23]) was −67.1%. The DMA (blood esterases; [23]) was 1.4 ng/mL, the “% difference vs. Plain” value (blood esterases; [24]) was −25.9% and the DMA (blood esterases; [24]) was 10.8 ng/mL. For the same molecule, the DMA (blood esterases; DMAU 600 ng/mL, Plain tube, 30 min 4 °C) was 1.5 ng/mL, the DMA (blood esterases; DMAU 600 ng/mL, Plain tube, 60 min 4 °C) was 4.3 ng/mL and the DMA (blood esterases; DMAU 600 ng/mL, Plain tube, 60 min RT) was 14.5 ng/mL. The “Reduction of conversion of DMAU” value (blood esterases; DMAU 1000 ng/mL) was 48.8%, the DMA level (blood esterases; DMAU 1000 ng/mL) was 8.82 ng/mL and the “Reduction of overestimation of DMA by collecting blood into NaF tubes” value (blood esterases; increasing amounts of DMAU added to blood) was 30–85%. For the same molecule, the “Conversion of DMAU to DMA in serum” value [1] was “no conversion”, the “Difference in DMA concentrations between plain and NaF‐EDTA tubes” value ([2]; DMAU concentrations above 10 ng/mL) was 22% and the “Mean difference in DMA concentrations between plain and NaF‐EDTA tubes” value ([2]; DMAU concentrations below 10 ng/mL) was ~0%.
